The text below walks through data of ChEMBL document CHEMBL4513216, “Probing the Open Global Health Chemical Diversity Library for Multistage-Active Starting Points for Next-Generation Antimalarials” (ACS Infect Dis, 2020).

The structures appear in SMILES notation.

The data set can be described thus: Toxicity liver stage against HepG2, at 10uM. It is filed as cell-based. To be noted: human, HepG2-A16-CD81EGFP cells; read-out: INHIBITION
Set-up: test concentration 10 uM, cell line HepG2-A16-CD81EGFP. In outline:
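Uninfected HepG2-A16-CD81EGFP cells, 3 × 10^3 per well, 1536-well, plated on prespotted compound at 10 μM final, parasite-free screening media added to match infected plates; puromycin 10 μM positive, DMSO 0.5% negative; run in parallel with 48 h PbLuc assay at 37 °C, 5% CO2; viability by CellTiter-Glo luminescence, normalized to controls.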
In the case of `O=C(CNC(=O)c1ccccc1F)NCc1ccccn1`, the cytotoxicity at 10 µM is -0.575%. With `Cc1ccsc1C(=O)N1CCCc2c(c(=O)n(C)n2C)C1` the figure was 6.95%. Under `Cc1ccc(CN2C[C@@H](c3ccccc3)[C@@]3(CCNC3=O)C2)o1` stands -119%. Take `CC(C)n1[nH]c(=O)c2c1NC(=O)CC2c1ccc(S(C)(=O)=O)cc1` (stereo not given): the cytotoxicity at 10 µM was -2.28%. Under `COc1cccc(S(=O)(=O)N2CCOC(C)(C(N)=O)C2)c1` (stereo not given) stands 3.08%; under `CCc1cc(O)n2nc(C3CCN(C(=O)c4ccccn4)CC3)cc2n1`, 2.29%. Consider `CO[C@@H]1CC[C@@H](N(C)C(=O)c2cn3cc(C)ccc3n2)[C@H]1O`, for which the cytotoxicity at 10 µM was found to be 0.91%. With `O=C1CN(C(=O)C2CN(c3ccccc3)CCO2)CCN1` (stereo not given) the figure was 1.91%.

`Cc1cc(NCCC(=O)NC(C)C)nc(-c2ccncc2)n1`: the cytotoxicity at 10 µM was -6.74%.

For `O=C(NCc1cnn(-c2ccc(F)cc2F)c1)C1CCCO1` (stereo not given), the cytotoxicity at 10 µM worked out at 8.69%. Under `CCN(C(=O)Nc1cc(C)on1)C(C)c1cccc(O)c1` (stereo not given) stands 2.52%. With `CN1CCOC(CNCc2c(Cl)nc3ccccn23)C1` (stereo not given) the figure was -0.0638%; with `Cc1n[nH]c(C2CN(Cc3csc(C4CCCC4)n3)CCO2)n1` (stereo not given), 12.9%. With `CC(=O)NC(C)(C)c1noc(C2(C#N)CCCCC2)n1` the figure was 7.57%. Take `C=C(C)Cn1ccc2cc(OC)c(F)cc2c1=O`: the cytotoxicity at 10 µM was found to be 3.09%. `CCCN1CCC(N2CCN(c3cc(C)nc(C)c3)CC2)CC1`: the cytotoxicity at 10 µM was -11.2%. With `CS(=O)(=O)N1CCC[C@H]1c1ncnn1-c1ccc2c(c1)OCO2` the figure was -12.8%; with `CSc1cccc(CN2CCC(CCC(=O)NCCN(C)C)CC2)c1`, -11.9%. Take `COc1cccn(CC(=O)N2CCCC3(CCCO3)CC2)c1=O` (stereo not given): the cytotoxicity at 10 µM is 0.955%. As to `CN(CCCc1cnn(C)c1)C(=O)C1COc2ccccc2C1` (stereo not given), the cytotoxicity at 10 µM was -5.91%. Under `CCc1cc(NCCc2ccc(O)cc2)n2nccc2n1` stands -16.3%; under `CNc1nc(C2CCCN2C(C)=O)nc2c1CCN(CC1CC1)C2` (stereo not given), -0.361%. With `Cn1cnc2c1CCN(Cc1csc(-c3ccc(F)cc3)n1)C2` the figure was -4.78%; with `CN1CCN(c2cc(CNC(=O)c3ccsc3)ccn2)CC1`, -7.27%; with `Cc1cc(NC(=O)NCC(c2ccccc2)N2CCOCC2)n(C)n1` (stereo not given), -11%. Under `CCOc1ccc(C#N)cc1NCC(=O)NC1(C#N)CCCC1` stands -30.8%; under `CC(C)c1nc2c(n1C)CCN(CCCOc1ccc(C#N)cc1)C2`, -12.8%. With `CC(C)c1nc2n(n1)CC(NCc1nnc(C3CC3)o1)CC2` (stereo not given), the cytotoxicity at 10 µM was -11.6%. Under `CCCC(=O)N1CCN(CC(O)COCC)CC1` (stereo not given) stands -20.6%; under `COc1ccc(C(O)CNc2c(C#N)c(=O)n(C)c(=O)n2C)cc1` (stereo not given), -7.34%; under `COc1ccc(C(C)NC(=O)NCCCn2cncn2)cc1F` (stereo not given), 2.12%. Under `COc1ccc(CN(C)Cc2nc3c(cnn3C)c(=O)[nH]2)cc1OC` stands 0.457%.

On to `CC(C)(C)OC(=O)N1CCN(C(=O)c2sccc2C2CC2)CC1`, for which the cytotoxicity at 10 µM was found to be 2.38%. As for `CCN(CCNC(=O)c1ccccc1Br)C1CC1`, the cytotoxicity at 10 µM came out at 3.32%. As for `CCCS(=O)(=O)N1C[C@@H]2CN(Cc3cccs3)CCO[C@@H]2C1`, the cytotoxicity at 10 µM is -145%.

In the case of `Cn1cccc1C(=O)N1CCC2(CCCN2c2ncccn2)CC1`, the cytotoxicity at 10 µM stood at 6.07%. As for `O=C(c1cccnc1)N1CCOC2(COCCN(c3cncnc3)C2)C1` (stereo not given), the cytotoxicity at 10 µM is 4.53%. Under `CCc1ncnc2c1CCN(Cc1nccs1)CC2` stands 6.56%. With `O=C1N(CC2CC2)CCC12CCN(c1ncccn1)CC2` the figure was 3.77%; with `Cc1ccc(N2CC[C@@H]3CN(Cc4cccc(C)n4)C[C@@H]3C2)nn1`, 6.34%.
